Source: ChEMBL document CHEMBL4425094, “Novel Benzo[a]quinolizidine Analogs Induce Cancer Cell Death through Paraptosis and Apoptosis” (J Med Chem, 2016)
Active and inactive are the calls of the source. The calls are words filed in the database; no cut-off is given here.

Experiments:
PC-3 [1] = assay: Induction of ER stress in human PC3 cells assessed as activation of XBPI mRNA incubated for 22 hrs after ER stress inhibitor 4-PBA exposure for 2 hrs by Western blot analysis; format: functional, cell-based
Method in brief: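 PC3 cells pretreated 2 h with 4-PBA (100 μM), then compound added for a further 22 h. Viability measured by MTT. GRP78 assessed by Western blot, along with XBP1 mRNA splicing analysis. Morphology by phase contrast.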

PC-3 [2] = assay: Induction of autophagy in human PC3 cells transfected with mRFP-GFP-LC3 assessed as pervacuolar distribution of LC3 at 1 uM after 8 hrs by fluorescence microscopic analysis; format: functional, cell-based
Method in brief: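 PC3 cells transfected with an mRFP-GFP-LC3 reporter plasmid, then treated 8 h with 1 μM test agent or 0.5 μM rapamycin (autophagy inducer). Imaged by confocal fluorescence microscopy: yellow puncta (overlapping red/green) scored as autophagosomes, red-only puncta as autolysosomes, since GFP is quenched in acidic lysosomes.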

PC-3 [3] = assay: Induction of apoptosis in human PC3 cells assessed as early apoptotic cells at 2 uM after 24 hrs by Annexin V-FITC/propidium iodide based flow cytometric analysis (reference value: 2.3 %); format: functional
Method in brief: (§1)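 PC3 cells exposed to 0.5, 1 or 2 μM for 24 h, then stained with Annexin V-FITC and PI and analyzed by FACSCalibur flow cytometry. Populations assigned as necrotic (Annexin V−/PI+), late apoptotic (double positive), normal (Annexin V−/PI−) and early apoptotic (Annexin V+/PI−). DMSO vehicle control.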

PC-3 [4] = assay: Induction of cytoplasmic vacuolation in human PC3 cells at 1 uM after 24 hrs by phase-contrast microscopic analysis; format: functional, cell-based
Method in brief: (§2)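 PC3 cells in RPMI 1640 with 10% FBS at 37 °C, 5% CO2, treated with 1 μM agent for 0−24 h; DMSO vehicle control. Vacuole appearance, size and number followed over time by phase-contrast microscopy at constant magnification.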

PC-3 [5] = assay: Induction of ER stress in human PC3 cells assessed as upregulation of CHOP after 24 hrs by Western blot analysis; format: functional, cell-based
Method in brief: (§3)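 PC3 cells in RPMI 1640 with 10% FBS, treated with compound for timed intervals. DMSO vehicle control. Lysis in RIPA buffer, 40 μg protein per lane on SDS-PAGE, transfer to nitrocellulose. Primary antibodies overnight at 4 °C, HRP-secondary 45 min, ECL detection. GAPDH or β-actin used as loading control.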

PC-3 [6] = assay: Induction of apoptosis in human PC3 cells assessed as viable cells at 0.5 uM after 24 hrs by Annexin V-FITC/propidium iodide based flow cytometric analysis (reference value: 95.4 %); format: functional; settings: PC-3, 24 h, read-out: Activity; method in brief: as §1
PC-3 [7] = assay: Induction of apoptosis in human PC3 cells assessed as late apoptotic cells at 2 uM after 24 hrs by Annexin V-FITC/propidium iodide based flow cytometric analysis (reference value: 1.1 %); format: functional; method in brief: as §1
PC-3 [8] = assay: Cytotoxicity against human PC3 cells assessed as cell growth inhibition after 24 hrs by MTT assay; format: functional, cell-based; settings: PC-3, 24 h
Method in brief: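 Cells seeded 24 h in RPMI 1640 + 10% FBS. RWPE-1 was kept in K-SFM with bovine pituitary extract and EGF. Cells then exposed to compounds for 24 h at 37 °C, 5% CO2, with DMSO vehicle and docetaxel as positive control. MTT added for 4 h, absorbance read at 570 nm. Triplicate runs, IC50 reported as mean of three experiments.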

PC-3 [9] = assay: Cytotoxicity against human PC3 cells transfected with LC3-targeting siRNA assessed as reduction in cell viability at 1 uM after 24 hrs by Western blot analysis; format: functional, cell-based
Method in brief: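 PC3 cells plated at 20−30% confluence and transfected 24 h later with 50 nM LC3-targeting or scramble siRNA. After 48 h, cells were exposed to 1 μM compound for a further 24 h. Read-out by Western blot and phase-contrast imaging.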

[10] = target: T1, Eukaryotic translation initiation factor 2-alpha kinase 3 (Homo sapiens) (UniProt Q9NZJ5); assay: Activation of PERK phosphorylation in human PC3 cells assessed as eIF2alpha phosphorylation after 24 hrs by Western blot analysis; format: cell-based; method in brief: as §3
T1 sequence (whole entry): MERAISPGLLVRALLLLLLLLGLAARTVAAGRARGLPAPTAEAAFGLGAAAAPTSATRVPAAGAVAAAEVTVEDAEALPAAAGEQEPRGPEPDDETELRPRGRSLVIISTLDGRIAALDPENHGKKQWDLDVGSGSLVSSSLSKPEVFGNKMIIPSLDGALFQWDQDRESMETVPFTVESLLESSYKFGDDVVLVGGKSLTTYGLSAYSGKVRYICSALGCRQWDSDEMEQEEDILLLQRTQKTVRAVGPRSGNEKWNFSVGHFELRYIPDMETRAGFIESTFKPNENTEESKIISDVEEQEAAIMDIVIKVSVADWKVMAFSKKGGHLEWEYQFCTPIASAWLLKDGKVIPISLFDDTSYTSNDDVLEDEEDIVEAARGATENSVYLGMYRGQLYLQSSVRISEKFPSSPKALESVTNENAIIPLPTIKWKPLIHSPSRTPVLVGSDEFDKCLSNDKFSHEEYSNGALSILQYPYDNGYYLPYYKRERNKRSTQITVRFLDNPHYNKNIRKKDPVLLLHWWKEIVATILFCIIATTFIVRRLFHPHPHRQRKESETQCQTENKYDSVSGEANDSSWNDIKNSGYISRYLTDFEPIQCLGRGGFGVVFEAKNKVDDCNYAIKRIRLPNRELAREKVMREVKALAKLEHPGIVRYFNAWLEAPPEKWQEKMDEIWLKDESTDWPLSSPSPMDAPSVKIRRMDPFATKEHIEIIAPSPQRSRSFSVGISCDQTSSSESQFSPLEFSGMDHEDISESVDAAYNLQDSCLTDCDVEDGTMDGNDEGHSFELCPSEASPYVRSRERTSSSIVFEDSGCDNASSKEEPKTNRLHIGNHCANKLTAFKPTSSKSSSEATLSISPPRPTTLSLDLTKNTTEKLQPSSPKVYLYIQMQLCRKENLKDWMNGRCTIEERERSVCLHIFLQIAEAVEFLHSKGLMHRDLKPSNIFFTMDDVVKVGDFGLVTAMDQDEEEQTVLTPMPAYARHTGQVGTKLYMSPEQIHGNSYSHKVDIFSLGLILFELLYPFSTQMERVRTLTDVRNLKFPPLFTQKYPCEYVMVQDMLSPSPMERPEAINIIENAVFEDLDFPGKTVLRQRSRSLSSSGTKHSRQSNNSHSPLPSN

PC-3M = assay: Antiproliferation activity against human PC3M-lluc-C6 cells xenografted in athymic Balb/c mouse assessed as decrease in cell viability at 15 mg/kg, ip administered every 2 days for 18 days by Ki-67 staining based microscopic analysis; format: functional, organism-based
Method in brief: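 Male BALB/c-nu mice, 6 weeks old, each given 5 × 10^6 PC3M-luc-C6 cells subcutaneously in the right anterior flank. At ~0.1 cm3 tumor, groups of n = 5 received 15 mg/kg i.p. every 2 days. Docetaxel 15 mg/kg was the positive control. Tumor tissue stained with H&E or anti-Ki67 (1:500) overnight at 4 °C, HRP/DAB, hematoxylin counterstain, examined by microscopy.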

PC-3 [11] = assay: Induction of cytoplasmic vacuolation in human PC3 cells assessed as formation of small vacuoles at 1 uM after 4 hrs by phase-contrast microscopic analysis; format: functional, cell-based; method in brief: as §2

## Cc1cc(C)cc(COc2cc3c(cc2OCc2cc(C)cc(C)c2)[C@@H]2C[C@H](O)C[C@@H](C)N2CC3)c1 (racemic)
PC-3 [1]
  Activity: inactive
PC-3 [2]
  Activity: Active
PC-3 [3]
  Activity: 20.5%
PC-3 [4]
  Activity: Active
PC-3 [5]
  Activity: Active
PC-3 [6]
  viability at 0.5 µM: 95.3%
PC-3 [7]
  Activity: 36.4%
PC-3 [8]
  IC50: 660 nM
PC-3 [9]
  Activity: inactive
[10]
  Activity: Active
PC-3M
  inhibition: Active
PC-3 [11]
  Activity: Active
